Measurements: paper PMC6379856 (ACS Chemical Biology, 2019)

How the values were obtained:
PLA2G16 [1] = biological target: T1, PLA2G16 (Homo sapiens, UniProt P53816); assay: Competitive ABPP with probe MB064, cytosol proteome of transfected HEK293T cells; assay type: biochemical
T1 sequence (P53816 1-162): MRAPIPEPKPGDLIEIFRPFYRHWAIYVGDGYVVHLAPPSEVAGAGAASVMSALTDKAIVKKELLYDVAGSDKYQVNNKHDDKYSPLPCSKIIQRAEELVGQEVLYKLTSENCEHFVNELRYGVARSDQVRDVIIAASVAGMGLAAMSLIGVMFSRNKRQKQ

RARRES3 = biological target: T2, RARRES3 (Homo sapiens, UniProt Q9UL19); assay: as above; assay type: biochemical
T2 sequence (Q9UL19 1-164): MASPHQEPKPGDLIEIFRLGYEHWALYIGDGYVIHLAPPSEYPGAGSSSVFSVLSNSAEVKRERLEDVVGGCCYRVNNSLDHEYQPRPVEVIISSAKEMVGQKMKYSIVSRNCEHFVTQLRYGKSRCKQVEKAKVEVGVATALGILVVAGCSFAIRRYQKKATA

HepG2 cells = assay: Oleic acid-induced lipid droplet formation; assay type: cell-based, human; settings: 10 μM, 24 h, oleic acid 100 μM
Procedure, shortened: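 HepG2 cells were given oleic acid (100 µM, 24 h) to induce steatosis and treated in situ with test compound (10 µM, 24 h). Lipid droplets were stained with Adipored. Significance was assessed by Student's t-test.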

endogenous PLA2G16 = biological target: T3, endogenous PLA2G16 (Mus musculus, UniProt Q8R3U1); assay: Competitive ABPP with MB064 in cytosol proteome of mouse WAT and BAT; assay type: biochemical; settings: 10 μM
T3 sequence (Q8R3U1 1-162): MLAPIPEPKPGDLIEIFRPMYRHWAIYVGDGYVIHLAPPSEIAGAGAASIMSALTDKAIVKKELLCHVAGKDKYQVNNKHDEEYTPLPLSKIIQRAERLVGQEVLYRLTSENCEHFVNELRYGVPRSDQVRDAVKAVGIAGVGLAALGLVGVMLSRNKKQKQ
Procedure, shortened: (§1)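 Cytosol proteomes from freshly isolated mouse white and brown adipose tissue were preincubated with test compound (10 µM) or DMSO. They were then labelled with probe MB064, resolved by SDS-PAGE and fluorescence-scanned. The gels were Western blotted with an anti-PLA2G16 antibody to locate native PLA2G16.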

[2] = tested on: U2OS cells transfected with human PLA2G16; assay type: cell-based; settings: 10 μM, 4 or 8 h, serum-free, in situ
Procedure, shortened: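 U2OS cells transfected with human PLA2G16 were exposed in situ, under serum-free conditions, to DMSO vehicle or test compound at 10 µM for 4 or 8 h. Arachidonic acid levels were then measured. Significance was assessed by Student's t-test.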

[3] = tested on: other proteins in brown and white adipose tissue; assay type: biochemical, mouse; settings: 10 μM, probe MB064
Procedure, shortened: as §1

PLA2G16 [4] = biological target: T1, PLA2G16; assay: PC-A2 fluorescent substrate assay; assay type: biochemical
Procedure, shortened: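 HEK293T cells overexpressing human PLA2G16 supplied the cytosol proteome used as enzyme source. Test compound was tested over a concentration range in the fluorescent PC-A2 phospholipid substrate assay. Dose–response curves were generated (n = 3).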

iNAT = biological target: T4, iNAT (Homo sapiens, UniProt Q96KN8); assay: Competitive ABPP with probe MB064, cytosol proteome of transfected HEK293T cells; assay type: biochemical
T4 sequence (Q96KN8 1-279): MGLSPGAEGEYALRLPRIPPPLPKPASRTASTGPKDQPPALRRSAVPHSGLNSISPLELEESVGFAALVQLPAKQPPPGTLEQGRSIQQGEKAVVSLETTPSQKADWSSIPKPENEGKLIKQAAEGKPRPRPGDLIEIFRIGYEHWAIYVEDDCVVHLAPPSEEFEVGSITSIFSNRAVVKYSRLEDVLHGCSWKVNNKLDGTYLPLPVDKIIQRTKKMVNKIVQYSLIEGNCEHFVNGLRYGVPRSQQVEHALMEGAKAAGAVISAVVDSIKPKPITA

[5] = tested on: endogenously expressed serine hydrolases in mouse brain; assay: Competitive gel-based ABPP in mouse brain proteomes with FP-TAMRA and MB064; assay type: biochemical
Procedure, shortened: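 Mouse brain membrane and cytosol proteomes were treated with DMSO or test compound at 10 µM. Each was then labelled with MB064 or FP-TAMRA and resolved by SDS-PAGE with fluorescent scanning. Coomassie staining served as the protein loading control.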

increase in potency compared to compound 1 in the ABPP-assay (PLA2G16 [1]; PLA2G16) [fold]	IC50 (RARRES3) [nM]	labeling of native PLA2G16 by MB064 (endogenous PLA2G16)	Ki (PLA2G16 [4]) [nM]	IC50 (iNAT) [nM]	PLA2G16 labeling by MB064 (library screen) (PLA2G16 [1]; inhibitor at 10 μM, competitive ABPP)	SMILES	lipid droplet formation induced by oleic acid (HepG2 cells)	PLA2G16-induced increase in arachidonic acid [2]	labeling of other proteins in brown and white adipose tissue [3]	selectivity over brain serine hydrolases ([5]; gel-based ABPP assay (Figure S7))	labeling of proteins in mouse brain targeted by FP-TAMRA or MB064 ([5]; 10 μM, mouse brain membrane and cytosol proteome)
10	158	completely abolished	20	25.1		O=C(CCCc1ccccc1)C(=O)NCCc1ccc(Oc2ccc(C(F)(F)F)cn2)cc1 [LEI110, 2-oxo-5-phenyl-N-(4-((5-(trifluoromethyl)pyridin-2-yl)oxy)-phenethyl)pentanamide]	reduction in lipid droplet formation	almost completely abolished	not affected	selective	
	631	completely abolished			almost completely abolished	O=C(CCc1ccc(Cl)cc1)C(=O)NCCc1ccccc1 [Compound 1, 4-(4-chlorophenyl)-2-oxo-N-phenethylbutan-amide]			not affected		did not reduce the labeling of any proteins
